Consider 6 molecules from ChEMBL document CHEMBL3272114, “Antimalarials. 10. Synthesis of 4-substituted primaquine analogues as candidate antimalarials” (J Med Chem, 1977).

Data set [1] deals with Plasmodium berghei. The data set is described as follows: Antimalarial activity against Plasmodium berghei infected in mouse assessed as change in mean survival time at 160 mg/kg, sc by Rane test. It counts as functional. Particulars: route subcutaneous. A digest of the protocol: (§1)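 Mice were infected with P. berghei 3 days before drug. The compound was usually given subcutaneously in sesame or peanut oil at 20 to 640 mg/kg. Activity was read as the extension of mean survival time (ΔMST, days) of treated mice over infected controls.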

The test system of data set [2] is Plasmodium berghei. Briefly: Antimalarial activity against Plasmodium berghei infected in mouse assessed as change in mean survival time at 320 mg/kg, sc by Rane test. It counts as functional. Particulars: route subcutaneous. A digest of the protocol:
as §1

Data set [3] concerns Mus musculus. Briefly: Toxicity in mouse infected with Plasmodium berghei assessed as animal death at 640 mg/kg, sc. It counts as organism-based. More on the design: dose 640 mg/kg, route subcutaneous. Particulars: in vivo.
Data set [4] deals with Plasmodium cynomolgi. Briefly: Antimalarial activity against Plasmodium cynomolgi infected in rhesus monkey at 0.25 mg/kg administered daily for 7 days. It counts as functional, organism-based. More on the design: dose 0.25 mg/kg. A digest of the protocol:
(§2)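 Rhesus monkeys infected with P. cynomolgi, dosed once daily for 7 days at each listed mg/kg level. Cures were recorded as the number of monkeys cured over the number treated.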

Data set [5] deals with Plasmodium berghei. Briefly: Antimalarial activity against Plasmodium berghei infected in mouse assessed as change in mean survival time at 20 mg/kg, sc by Rane test. Particulars: route subcutaneous. It counts as functional. Put shortly:
as §1

For data set [6], the system named is Plasmodium berghei. Briefly: Antimalarial activity against Plasmodium berghei infected in mouse assessed as change in mean survival time at 40 mg/kg, sc by Rane test. It counts as functional. Particulars: route subcutaneous. Put shortly:
as §1

Data set [7] has as its system Plasmodium berghei. Briefly: Antimalarial activity against Plasmodium berghei infected in mouse assessed as change in mean survival time at 80 mg/kg, sc by Rane test. It counts as functional. Particulars: route subcutaneous. Put shortly: as §1
For data set [8], the system named is Plasmodium berghei. Briefly: Antimalarial activity against Plasmodium berghei infected in mouse assessed as disease cure at 160 mg/kg, sc by Rane test. It counts as functional, organism-based. Also on record: dose 160 mg/kg.
In data set [9] the test system is Plasmodium berghei. The data set is described as follows: Antimalarial activity against Plasmodium berghei infected in mouse assessed as disease cure at 320 mg/kg, sc by Rane test. Also on record: dose 320 mg/kg. It counts as functional, organism-based.
The subject of data set [10] is Plasmodium berghei. Briefly: Antimalarial activity against Plasmodium berghei infected in mouse assessed as disease cure at 640 mg/kg, sc by Rane test. It counts as functional, organism-based. More on the design: dose 640 mg/kg.
The test system of data set [11] is Plasmodium cynomolgi. Briefly: Antimalarial activity against Plasmodium cynomolgi infected in rhesus monkey at 1 mg/kg administered daily for 7 days. It counts as functional, organism-based. Also on record: dose 1 mg/kg.
For data set [12], the system named is Plasmodium berghei. Briefly: Antimalarial activity against Plasmodium berghei infected in mouse assessed as change in mean survival time at 640 mg/kg, sc by Rane test. It counts as functional. Particulars: route subcutaneous. A digest of the protocol:
as §1

The subject of data set [13] is Plasmodium cynomolgi. Briefly: Antimalarial activity against Plasmodium cynomolgi infected in rhesus monkey at 0.50 mg/kg administered daily for 7 days. It counts as functional, organism-based. More on the design: dose 0.5 mg/kg.
Data set [14] concerns Plasmodium cynomolgi. Briefly: Antimalarial activity against Plasmodium cynomolgi infected in rhesus monkey assessed as disease cure at 1 mg/kg administered daily for 7 days. It counts as functional, organism-based. Also on record: dose 1 mg/kg. Put shortly:
as §2

Data set [15] concerns Mus musculus. The data set is described as follows: Toxicity in mouse infected with Plasmodium berghei assessed as animal death at 160 mg/kg, sc. It counts as organism-based. More on the design: dose 160 mg/kg, route subcutaneous. Particulars: in vivo.
In data set [16] the test system is Mus musculus. The data set is described as follows: Toxicity in mouse infected with Plasmodium berghei assessed as animal death at 320 mg/kg, sc. It counts as organism-based. Also on record: dose 320 mg/kg, route subcutaneous. Particulars: in vivo.
Data set [17] has as its system Plasmodium cynomolgi. Briefly: Antimalarial activity against Plasmodium cynomolgi infected in rhesus monkey assessed as disease cure at 0.5 mg/kg administered daily for 7 days. It counts as functional, organism-based. Also on record: dose 0.5 mg/kg. A digest of the protocol:
as §2

Molecules are shown by their SMILES. Calls of active or inactive are those of the source. The rule behind the calls is not given here.

In the case of `COc1cc(NCCCN)c2nccc(C)c2c1.Cl`, the MST was determined as 3.9 days in the data set on Plasmodium berghei [1] and 5.5 days in the data set on Plasmodium berghei [2]. For the same molecule, the Activity result in the data set with Mus musculus [3] is on record as “Toxic”. Moreover, in the data set on Plasmodium cynomolgi [4], the result was inactive.

On to `COc1cc([N+](=O)[O-])c2nccc(Oc3ccc(Cl)cc3)c2c1`, for which the MST in the data set with Plasmodium berghei [5] was 3.5 days; in the data set on Plasmodium berghei [6] it was 6.1 days; with Plasmodium berghei [7] it was 10.1 days. For the same molecule, the outcome in the data set with Plasmodium berghei [8], in the data set with Plasmodium berghei [9] and in the data set on Plasmodium berghei [10] was Active. Also, the Activity result with Mus musculus [3] is given as “Non-toxic”. Besides, in the data set on Plasmodium cynomolgi [11], the outcome was inactive.

Consider `COc1cc(NC(C)CCCN)c2nccc(SC)c2c1` (centres undefined), for which the MST with Plasmodium berghei [5] amounted to 0.1 days; with Plasmodium berghei [6] it was 0.1 days; with Plasmodium berghei [7], 1.3 days; in the data set on Plasmodium berghei [1], 3.5 days; in the data set with Plasmodium berghei [2], 6.7 days; in the data set on Plasmodium berghei [12], 8.1 days. In addition, the result with Plasmodium berghei [9], in the data set on Plasmodium berghei [10] and in the data set on Plasmodium cynomolgi [11] was inactive.

Regarding `COc1cc(NC(C)CCCCN)c2nccc(C)c2c1.O=P(O)(O)O` (centres undefined), the MST with Plasmodium berghei [5] is 5.8 days; in the data set with Plasmodium berghei [6] it was 7 days; with Plasmodium berghei [7] it was 10.4 days. For the same molecule, the result with Plasmodium berghei [8], in the data set with Plasmodium berghei [9], in the data set on Plasmodium berghei [10] and in the data set on Plasmodium cynomolgi [14] was Active. For the same molecule, the Activity entry in the data set with Mus musculus [3] is listed as “Non-toxic”. In addition, in the data set with Plasmodium cynomolgi [13], the outcome was inactive.

As for `COc1cc(NC(C)CCCN)c2ncccc2c1` (centres undefined) [PRIMAQUINE], the results for the MST in the data set on Plasmodium berghei [6] and with Plasmodium berghei [7] were 5 days and 9.4 days, respectively. The Activity result in the data set with Mus musculus [15], with Mus musculus [16] and with Mus musculus [3] was “Toxic” each time. Also, in the data set on Plasmodium cynomolgi [4], the result was inactive. Moreover, in the data set on Plasmodium cynomolgi [14], the outcome was Active.

Turning to `COc1cc(NC(C)CCCN)c2nccc(C)c2c1` (centres undefined), the MST in the data set with Plasmodium berghei [7] was determined as 5.5 days; in the data set with Plasmodium berghei [1] it was 9 days; in the data set on Plasmodium berghei [2], 10.1 days. Moreover, the result with Plasmodium berghei [10], with Plasmodium cynomolgi [14] and with Plasmodium cynomolgi [17] was Active. Besides, the Activity result in the data set on Mus musculus [3] is reported as “Toxic”.
